Data published in article PMC12062462 (Nature Communications, 2025).
Where a name gives a salt, the structure may show the parent alone.

How the values were obtained:
[1] = system: L929 cells (TNF-α-induced necroptosis); test: Necroptosis induction and inhibition assay in L929; format: cell-based, mouse; details: for EC50: Mus musculus, L929, read-out: EC50^L929 against TNF-α-induced necroptosis, mouse TNF-α (20 ng/mL) and zVAD (10 μM), CCK-8
[2] = system: HT29 cells (TNF-α-induced necroptosis); test: Necroptosis induction and inhibition assay in HT29; format: cell-based, human; details: for EC50: Homo sapiens, HT-29, read-out: EC50^HT29 against TNF-α-induced necroptosis, zVAD (20 μM), human TNF-α (40 ng/mL), Smac mimetic SM-164 (100 nM), CCK-8
L929^RIPK3-/- cells = test: Cell viability assay with or without zVAD, L929 RIPK3 knockout; format: cell-based, mouse
Method in brief: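 L929 cells were grown in MEM with 10% FBS. RIPK3 was knocked out by CRISPR/Cas9 (sgRNA against mouse RIPK3), and knockout was confirmed by sequencing and immunoblot. Knockout lines with or without re-expressed RIPK3 K51A or K51A/R69H were seeded at 10,000–20,000 cells/well and left to attach for 24 h. Cells were exposed to test compound alone or with zVAD for 18–20 h. Viability was read by CCK-8 (1–2 h, 37 °C, A450). Three experiments in triplicate; CC50 by nonlinear regression.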

[3] = system: caspase 3 activity in L929 cell lysates; test: Caspase 3 activity in L929 cell lysates; format: cell-based, mouse
Method in brief: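 L929 cells were cultured 12 h in 12-well plates, then exposed to test compound or DMSO for 0, 1, 2, 3 or 4 h. Protein was measured by BCA. Lysate was incubated with Ac-DEVD-pNA overnight at 37 °C and read at A405 minus blank. Three experiments, each in triplicate.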

[4] = system: caspase 3 and caspase 8 cleavage in L929 cells; test: Western blot of caspase 3 and caspase 8 cleavage in L929 cells; format: cell-based, mouse; details: L929, 3 hours
Method in brief: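 L929 cells in 12-well plates at about 80% confluency were exposed for 3 h to test compound, DMSO or medium, each with 10 µM zVAD. Cells were lysed at room temperature in a Triton X-100/Tris-based 1× SDS sample buffer and boiled 10 min. Proteins were run on 15% SDS-PAGE and blotted to PVDF. Membranes were blocked in 5% milk and probed for caspase 3 and caspase 8 cleavage overnight at 4 °C. Three independent experiments.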

[5] = system: RIPK3 and MLKL phosphorylation in L929 cells; test: Western blot of RIPK3 and MLKL phosphorylation, L929; format: cell-based, mouse; details: L929, inhibitors at 3 and 10 µM, necroptosis induced for 3 hours
Method in brief: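 L929 cells were grown in 6-well plates to about 80% confluency and given test compound or DMSO with zVAD (10 μM) for 1-2 h. Mouse TNF-α (20 ng/mL) was then added for 3 h. Cells were washed three times in cold PBS and lysed in 10 mM Tris-HCl pH 8.0, 1% SDS, 1 mM orthovanadate with protease and phosphatase inhibitors. Lysates were boiled for 10 min and stored at -80 °C. Phospho-RIPK3 and phospho-MLKL were immunoblotted after 10% SDS-PAGE and PVDF transfer.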

[6] = system: RIPK3 and MLKL phosphorylation in HT29 cells; test: Western blot of RIPK3 and MLKL phosphorylation, HT29; format: cell-based, human; details: HT29, inhibitors at 3 and 10 µM, necroptosis induced for 3 hours
Method in brief: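 HT29 cells were grown in 12-well plates to about 80% confluency and given test compound or DMSO with zVAD (20 μM) for 1-2 h. Necroptosis was then induced with human TNF-α (40 ng/mL) plus SM-164 (100 nM) for 3 h. Cells were washed three times in cold PBS and lysed for 10 min at room temperature in RIPA buffer with protease and phosphatase inhibitors and SDS loading buffer. Phospho-RIPK3 and phospho-MLKL were immunoblotted after 10% SDS-PAGE and PVDF transfer.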

RIPK3-RIPK1 interaction = RIPK3-RIPK1 interaction (Mus musculus, UniProt Q9QZL0); test: RIPK1 immunoprecipitation; format: cell-based; details: L929, 10 µM, 5 hours
Chain of RIPK3-RIPK1 interaction (Q9QZL0 whole entry): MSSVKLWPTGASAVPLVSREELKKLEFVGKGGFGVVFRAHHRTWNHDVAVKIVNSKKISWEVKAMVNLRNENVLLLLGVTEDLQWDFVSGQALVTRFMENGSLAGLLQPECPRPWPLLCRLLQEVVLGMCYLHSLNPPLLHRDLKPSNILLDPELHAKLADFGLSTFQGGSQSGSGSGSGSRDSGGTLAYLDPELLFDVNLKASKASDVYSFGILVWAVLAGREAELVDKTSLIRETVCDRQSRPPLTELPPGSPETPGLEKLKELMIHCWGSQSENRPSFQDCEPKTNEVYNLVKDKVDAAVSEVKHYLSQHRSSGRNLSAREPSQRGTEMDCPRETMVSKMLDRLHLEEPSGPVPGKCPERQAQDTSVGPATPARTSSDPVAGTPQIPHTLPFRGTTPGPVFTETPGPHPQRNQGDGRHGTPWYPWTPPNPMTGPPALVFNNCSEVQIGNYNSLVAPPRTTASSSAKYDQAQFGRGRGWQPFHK
Method in brief: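 Lysates were cleared at 17,000 g for 15 min at 4 °C, and an input sample was kept. Lysate was incubated with anti-RIPK1 antibody on protein A/G magnetic beads for 2 h at 4 °C. Co-precipitated RIPK3 was detected by Western blot. Normalized quantification came from three independent experiments.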

RIPK2 = RIPK2 (Homo sapiens, UniProt O43353); test: ADP-Glo kinase assay, RIPK2; format: biochemical
Chain of RIPK2 (O43353 1-310): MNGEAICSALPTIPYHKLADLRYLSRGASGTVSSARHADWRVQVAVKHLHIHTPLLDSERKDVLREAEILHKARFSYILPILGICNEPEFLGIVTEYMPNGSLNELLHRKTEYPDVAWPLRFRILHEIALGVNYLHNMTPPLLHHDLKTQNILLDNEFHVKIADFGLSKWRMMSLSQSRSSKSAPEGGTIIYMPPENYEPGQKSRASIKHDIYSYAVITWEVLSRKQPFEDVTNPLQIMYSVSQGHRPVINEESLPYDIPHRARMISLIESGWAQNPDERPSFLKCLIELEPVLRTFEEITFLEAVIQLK
Method in brief: (§1)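 Human kinase domains were expressed in Sf-9 cells from baculovirus and purified by Ni-NTA then size exclusion: BRK 185-446 (C433T, C-terminal 6×His) and RIPK2 1-310 (C-terminal 10×His). Each was preincubated with test compound or DMSO in 40 mM Tris pH 7.5, 20 mM MgCl2, 0.1 mg/mL BSA. ATP was added to 20 µM final for 1 h at room temperature, and ADP was read by ADP-Glo luminescence.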

BRK kinase domain = BRK kinase domain (Homo sapiens, UniProt Q13882, C433T); test: ADP-Glo kinase assay, BRK; format: biochemical
Chain of BRK kinase domain (Q13882 185-446 C433T): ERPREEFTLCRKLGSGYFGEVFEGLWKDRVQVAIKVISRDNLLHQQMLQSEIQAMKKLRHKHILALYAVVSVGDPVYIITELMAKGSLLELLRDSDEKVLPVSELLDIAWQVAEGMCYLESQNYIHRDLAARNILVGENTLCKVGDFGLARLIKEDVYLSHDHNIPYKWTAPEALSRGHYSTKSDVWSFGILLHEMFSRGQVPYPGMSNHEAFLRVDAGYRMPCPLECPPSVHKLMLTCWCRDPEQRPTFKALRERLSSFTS
Method in brief: as §1

[7] = target: panel of 379 human kinases (Homo sapiens, UniProt O43353); test: Selectivity profiling, Eurofins KinaseProfiler; format: biochemical; details: read-out: inhibition rate against RIPK2
Chain of panel of 379 human kinases (Homo sapiens, UniProt O43353) (O43353 whole entry): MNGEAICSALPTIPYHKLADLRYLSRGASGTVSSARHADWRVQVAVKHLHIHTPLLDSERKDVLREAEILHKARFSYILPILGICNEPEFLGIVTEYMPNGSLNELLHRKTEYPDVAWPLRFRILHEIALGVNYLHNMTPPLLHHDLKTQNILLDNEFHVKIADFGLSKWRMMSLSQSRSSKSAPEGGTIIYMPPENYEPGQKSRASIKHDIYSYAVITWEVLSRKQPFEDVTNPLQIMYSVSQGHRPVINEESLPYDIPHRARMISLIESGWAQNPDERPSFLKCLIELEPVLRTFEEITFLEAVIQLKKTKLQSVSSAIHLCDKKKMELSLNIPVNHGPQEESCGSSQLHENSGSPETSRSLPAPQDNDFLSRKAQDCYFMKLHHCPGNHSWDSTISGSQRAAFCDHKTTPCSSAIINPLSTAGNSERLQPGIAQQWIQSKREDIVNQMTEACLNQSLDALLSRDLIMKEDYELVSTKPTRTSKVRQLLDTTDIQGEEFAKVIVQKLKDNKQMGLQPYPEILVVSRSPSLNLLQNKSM

[8] = target: panel of 379 human kinases (Homo sapiens, UniProt Q13882); test: Selectivity profiling, Eurofins KinaseProfiler; format: biochemical; details: read-out: inhibition rate against breast tumor kinase (BRK)
Chain of panel of 379 human kinases (Homo sapiens, UniProt Q13882) (Q13882 whole entry): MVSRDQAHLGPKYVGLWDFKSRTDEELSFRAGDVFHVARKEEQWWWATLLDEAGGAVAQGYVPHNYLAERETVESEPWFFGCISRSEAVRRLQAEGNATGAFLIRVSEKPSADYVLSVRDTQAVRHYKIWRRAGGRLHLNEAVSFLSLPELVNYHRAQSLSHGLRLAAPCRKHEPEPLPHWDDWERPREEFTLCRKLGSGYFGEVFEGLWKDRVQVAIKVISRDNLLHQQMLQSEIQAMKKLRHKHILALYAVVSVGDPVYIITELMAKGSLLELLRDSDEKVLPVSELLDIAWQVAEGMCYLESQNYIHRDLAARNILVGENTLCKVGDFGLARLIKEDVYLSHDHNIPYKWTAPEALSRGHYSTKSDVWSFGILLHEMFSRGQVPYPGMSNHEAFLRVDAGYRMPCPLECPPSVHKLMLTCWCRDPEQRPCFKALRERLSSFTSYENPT

[9] = system: panel of 379 human kinases; test: Selectivity profiling, Eurofins KinaseProfiler; format: biochemical; details: 379 kinases
L929 cells = test: Cell viability assay with or without zVAD; format: cell-based, mouse; details: for on-target apoptosis in cells (in words): L929, murine cells

CC[C@H](C)c1nc2cc(Nc3ccnc4ccc(S(=O)(=O)C(C)C)cc34)ccc2s1 [LK01001, (S)-2-(sec-butyl)-N-(6-(isopropylsulfonyl)quinolin-4-yl)benzo[d]thiazol-5-amine hydrochloride]
EC50 [1]: 7000 nM
EC50 [2]: 4100 nM

CC[C@@H](C)c1nc2cc(Nc3ccnc4ccc(S(=O)(=O)C(C)C)cc34)ccc2s1.Cl [LK01002, (R)-2-(sec-butyl)-N-(6-(isopropylsulfonyl)quinolin-4-yl)benzo[d]thiazol-5-amine hydrochloride]
EC50 [1]: 4800 nM
EC50 [2]: 2000 nM
change of CC50 between L929 and L929^RIPK3-/- cells (L929^RIPK3-/- cells): remain largely unchanged
concentration at which caspase 3 is activated [3]: > 50 µM
activation of the apoptotic pathway: cleavage of caspase 8 and caspase 3 (Western blot) [4]: nor activate the apoptotic pathway
RIPK3 and MLKL phosphorylation induced by TNF-α (Western blot) [5]: effectively inhibit RIPK3 and MLKL phosphorylation
RIPK3 and MLKL phosphorylation induced by TNF-α (Western blot) [6]: effectively inhibit RIPK3 and MLKL phosphorylation
interaction between RIPK3 and RIPK1 (co-immunoprecipitation) (RIPK3-RIPK1 interaction): neither increase the interaction of RIPK3 with RIPK1

CC(C)S(=O)(=O)c1ccc2nccc(Nc3ccc4sc(C5CCCC5)nc4c3)c2c1.Cl [LK01003, 2-cyclopentyl-N-(6-(isopropylsulfonyl)quinolin-4-yl)benzo[d]thiazol-5-amine hydrochloride]
IC50 (RIPK2): 48 nM
selectivity index (SI), RIPK2 over RIPK3 (RIPK2): 24
IC50 (BRK kinase domain): 248 nM
selectivity index (SI), BRK over RIPK3 (BRK kinase domain): 124
EC50 [1]: 3700 nM
EC50 [2]: 850 nM
change of CC50 between L929 and L929^RIPK3-/- cells (L929^RIPK3-/- cells): remain largely unchanged
concentration at which caspase 3 is activated [3]: > 50 µM
activation of the apoptotic pathway: cleavage of caspase 8 and caspase 3 (Western blot) [4]: nor activate the apoptotic pathway
RIPK3 and MLKL phosphorylation induced by TNF-α (Western blot) [5]: effectively inhibit RIPK3 and MLKL phosphorylation
RIPK3 and MLKL phosphorylation induced by TNF-α (Western blot) [6]: effectively inhibit RIPK3 and MLKL phosphorylation
interaction between RIPK3 and RIPK1 (co-immunoprecipitation) (RIPK3-RIPK1 interaction): neither increase the interaction of RIPK3 with RIPK1
inhibition at 1 µM [7]: > 65%
inhibition at 1 µM [8]: > 65%
S (35) score ([9]; 1 μM): approximately 0.005
S (35) score ([9]; 10 μM): approximately 0.03
number of kinases with over 65% inhibition rate ([9]; 10 μM): 12 kinases

CCC(C)c1nc2cc(-c3nn(C(C)(C)C)c4ncnc(N)c34)ccc2s1 (stereo not shown) [LK01004, 1-(tert-butyl)-3-(2-(sec-butyl)benzo[d]thiazol-5-yl)-1H-pyrazolo[3,4-d]pyrimidin-4-amine]
EC50 [1]: 3000 nM
RIPK3-independent cell killing (off-target toxicity) (L929 cells; L929): still exhibit a substantial portion of RIPK3-independent cell killing
change of CC50 in the presence or absence of zVAD (L929 cells; L929): do not change significantly in the presence or absence of zVAD
on-target apoptosis in cells (in words) (L929 cells): do not induce on-target apoptosis
concentration at which cleavage of caspases 8 and 3 is seen (Western blot) [4]: > 100 µM

CC(C)(C)n1nc(-c2ccc3sc(C4CCCC4)nc3c2)c2c(N)ncnc21 [LK01005, 1-(tert-butyl)-3-(2-cyclopentylbenzo[d]thiazol-5-yl)-1H-pyrazolo[3,4-d]pyrimidin-4-amine]
EC50 [1]: 2100 nM
RIPK3-independent cell killing (off-target toxicity) (L929 cells; L929): still exhibit a substantial portion of RIPK3-independent cell killing
change of CC50 in the presence or absence of zVAD (L929 cells; L929): do not change significantly in the presence or absence of zVAD
on-target apoptosis in cells (in words) (L929 cells): do not induce on-target apoptosis
concentration at which cleavage of caspases 8 and 3 is seen (Western blot) [4]: > 100 µM

Cl.O=S1(=O)C=C(C2CC2)c2cc3nccc(Nc4ccc5sc(C6CCCC6)nc5c4)c3cc21 [LK01033, 8-((2-cyclopentylbenzo[d]thiazol-5-yl)amino)-3-cyclopropylthieno[2,3-g]quinoline 1,1-dioxide hydrochloride]
EC50 [1]: 390 nM
EC50 [2]: 110 nM
change of CC50 in the presence or absence of zVAD (L929 cells; L929): does not change significantly in the presence or absence of zVAD
concentration at which cleavage of caspases 8 and 3 is seen (Western blot) [4]: > 10 µM

CC(C)S(=O)(=O)c1cc2c(Nc3ccc4sc(C5CCCC5)nc4c3)ccnc2cc1OCCO [LK01045, 2-((4-((2-cyclopentylbenzo[d]thiazol-5-yl)amino)-6-(isopropylsulfonyl)quinolin-7-yl)oxy)ethan-1-ol]
stronger potency compared to GSK'872 (EC50, L929) ([1]; L929 necroptosis): approximately 6 fold
stronger potency compared to LK01003 (EC50, L929) ([1]; L929 necroptosis): approximately 6 fold
EC50 [1]: 610 nM
stronger potency compared to GSK'872 (EC50, HT29) ([2]; HT29 necroptosis): ~49 fold
stronger potency compared to LK01003 (EC50, HT29) ([2]; HT29 necroptosis): ~5 fold
EC50 [2]: 160 nM
change of CC50 between L929 and L929^RIPK3-/- cells (L929^RIPK3-/- cells): remain largely unchanged
concentration at which caspase 3 is activated [3]: > 50 µM
activation of the apoptotic pathway: cleavage of caspase 8 and caspase 3 (Western blot) [4]: nor activate the apoptotic pathway
RIPK3 and MLKL phosphorylation induced by TNF-α (Western blot) [5]: effectively inhibits RIPK3 and MLKL phosphorylation
RIPK3 and MLKL phosphorylation induced by TNF-α (Western blot) [6]: effectively inhibits RIPK3 and MLKL phosphorylation
interaction between RIPK3 and RIPK1 (co-immunoprecipitation) (RIPK3-RIPK1 interaction): neither increase the interaction of RIPK3 with RIPK1

N#Cc1c(Oc2ccc(F)c(NC(=O)Cc3cccc(C(F)(F)F)c3)c2)ccc2nc(NC(=O)C3CC3)sc12 [TAK-632, N-(7-Cyano-6-(4-fluoro-3-(2-(3-(trifluoromethyl)phenyl)acetamido)phenoxy)benzo[d]thiazol-2-yl)cyclopropanecarboxamide, reference compound]
concentration at which cleavage of caspases 8 and 3 is seen (Western blot) [4]: > 100 µM

Cl.O=S1(=O)C=C(C2CC2)c2cc3nccc(Nc4ccc5scnc5c4)c3cc21 [Zharp-99, 8-(benzo[d]thiazol-5-ylamino)-3-cyclopropylthieno[2,3-g]quinoline 1,1-dioxide hydrochloride, reference compound]
EC50 [1]: 70 nM
EC50 [2]: 220 nM
difference of CC50 in the presence or absence of zVAD (L929 cells; L929): ~ 36 fold
concentration at which cleavage of caspases 8 and 3 is seen (Western blot) [4]: 0.1 µM
